# Data published in ChEMBL document CHEMBL5058577, “EUbOPEN Chemogenomics Library 2 (Multiplex)” (2022).
# Tested on: Fibroblast
# Assay: Multiplex assay against human fibroblast
# Type: toxicity, cell-based
# Outline: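 Cells stained live at seeding with Hoechst33342, BioTracker Green Microtubule Cytoskeleton Dye, MitoTracker Red and Annexin V Alexa Fluor 680 were imaged on a CQ1 microscope at 37°C and 5% CO2 after compound addition. Their classification by CellPathfinder machine-learning gating ran from Hoechst high-intensity objects versus normal cells, to healthy, pyknosed or fragmented nuclei among normal cells, to mitotic or apoptotic among pyknosed cells. Tubulin, mitochondrial-mass and membrane-permeability phenotypes are per cents of healthy-nucleus cells.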
# [1] = 12 h, 1 µM, compound concentration 1 uM, replicate 1
# [2] = 12 h, 1 µM, compound concentration 1 uM, replicate 2
# [3] = 12 h, 10 µM, compound concentration 10 uM, replicate 1
# [4] = 12 h, 10 µM, compound concentration 10 uM, replicate 2
# [5] = 24 h, 1 µM, compound concentration 1 uM, replicate 1
# [6] = 24 h, 1 µM, compound concentration 1 uM, replicate 2
# [7] = 24 h, 10 µM, compound concentration 10 uM, replicate 1
# [8] = 24 h, 10 µM, compound concentration 10 uM, replicate 2
# [9] = 48 h, 1 µM, compound concentration 1 uM, replicate 1
# [10] = 48 h, 1 µM, compound concentration 1 uM, replicate 2
# [11] = 48 h, 10 µM, compound concentration 10 uM, replicate 1
# [12] = 48 h, 10 µM, compound concentration 10 uM, replicate 2
smiles,measurement,setting,value
CN(C)C/C=C/C(=O)Nc1ccc(C(=O)N2CCCC(Nc3ncc(Cl)c(-c4c[nH]c5ccccc45)n3)C2)cc1 (stereo not given),Population Apoptotic (%),[1],48%
same,Population Fragmented Nuclei (%),[1],15%
same,Population Healthy Nuclei (%),[1],64%
same,Population Hoechst High Intensity Objects (%),[1],2%
same,Population Membrane Permeable-Phenotype (%),[1],2%
same,Population Mitochondria Different-Phenotype (%),[1],11%
same,Population Mitotic Cells (%),[1],51%
same,Population Normal (%),[1],97%
same,Population Pyknosed Nuclei (%),[1],19%
same,Population Tubulin-Different-Phenotype (%),[1],40%
same,Total Cell Count,[1],152
same,Population Apoptotic (%),[2],46%
same,Population Fragmented Nuclei (%),[2],21%
same,Population Healthy Nuclei (%),[2],53%
same,Population Hoechst High Intensity Objects (%),[2],6%
same,Population Membrane Permeable-Phenotype (%),[2],3%
same,Population Mitochondria Different-Phenotype (%),[2],13%
same,Population Mitotic Cells (%),[2],53%
same,Population Normal (%),[2],93%
same,Population Pyknosed Nuclei (%),[2],25%
same,Total Cell Count,[2],182
same,Population Apoptotic (%),[3],59%
same,Population Fragmented Nuclei (%),[3],18%
same,Population Healthy Nuclei (%),[3],53%
same,Population Hoechst High Intensity Objects (%),[3],4%
same,Population Membrane Permeable-Phenotype (%),[3],1%
same,Population Mitochondria Different-Phenotype (%),[3],37%
same,Population Mitotic Cells (%),[3],40%
same,Population Normal (%),[3],95%
same,Population Pyknosed Nuclei (%),[3],27%
same,Population Tubulin-Different-Phenotype (%),[3],77%
same,Total Cell Count,[3],140
same,Population Apoptotic (%),[4],48%
same,Population Fragmented Nuclei (%),[4],23%
same,Population Healthy Nuclei (%),[4],41%
same,Population Hoechst High Intensity Objects (%),[4],8%
same,Population Membrane Permeable-Phenotype (%),[4],12%
same,Population Mitochondria Different-Phenotype (%),[4],19%
same,Population Mitotic Cells (%),[4],51%
same,Population Normal (%),[4],91%
same,Population Pyknosed Nuclei (%),[4],35%
same,Population Tubulin-Different-Phenotype (%),[4],58%
same,Total Cell Count,[4],147
same,Population Apoptotic (%),[5],68%
same,Population Fragmented Nuclei (%),[5],25%
same,Population Healthy Nuclei (%),[5],48%
same,Population Hoechst High Intensity Objects (%),[5],7%
same,Population Membrane Permeable-Phenotype (%),[5],2%
same,Population Mitochondria Different-Phenotype (%),[5],7%
same,Population Mitotic Cells (%),[5],31%
same,Population Normal (%),[5],92%
same,Population Pyknosed Nuclei (%),[5],26%
same,Population Tubulin-Different-Phenotype (%),[5],40%
same,Total Cell Count,[5],155
same,Population Apoptotic (%),[6],37%
same,Population Fragmented Nuclei (%),[6],26%
same,Population Healthy Nuclei (%),[6],49%
same,Population Membrane Permeable-Phenotype (%),[6],10%
same,Population Mitochondria Different-Phenotype (%),[6],10%
same,Population Mitotic Cells (%),[6],62%
same,Population Pyknosed Nuclei (%),[6],23%
same,Population Tubulin-Different-Phenotype (%),[6],54%
same,Total Cell Count,[6],181
same,Population Apoptotic (%),[7],65%
same,Population Fragmented Nuclei (%),[7],13%
same,Population Healthy Nuclei (%),[7],49%
same,Population Hoechst High Intensity Objects (%),[7],2%
same,Population Membrane Permeable-Phenotype (%),[7],0%
same,Population Mitochondria Different-Phenotype (%),[7],52%
same,Population Mitotic Cells (%),[7],34%
same,Population Normal (%),[7],97%
same,Population Pyknosed Nuclei (%),[7],37%
same,Population Tubulin-Different-Phenotype (%),[7],84%
same,Total Cell Count,[7],119
same,Population Apoptotic (%),[8],47%
same,Population Fragmented Nuclei (%),[8],30%
same,Population Healthy Nuclei (%),[8],42%
same,Population Hoechst High Intensity Objects (%),[8],6%
same,Population Membrane Permeable-Phenotype (%),[8],5%
same,Population Mitochondria Different-Phenotype (%),[8],35%
same,Population Mitotic Cells (%),[8],52%
same,Population Normal (%),[8],93%
same,Population Pyknosed Nuclei (%),[8],27%
same,Population Tubulin-Different-Phenotype (%),[8],72%
same,Total Cell Count,[8],149
same,Population Apoptotic (%),[9],63%
same,Population Fragmented Nuclei (%),[9],33%
same,Population Healthy Nuclei (%),[9],36%
same,Population Hoechst High Intensity Objects (%),[9],10%
same,Population Membrane Permeable-Phenotype (%),[9],2%
same,Population Mitochondria Different-Phenotype (%),[9],20%
same,Population Mitotic Cells (%),[9],36%
same,Population Normal (%),[9],90%
same,Population Pyknosed Nuclei (%),[9],30%
same,Population Tubulin-Different-Phenotype (%),[9],48%
same,Total Cell Count,[9],150
same,Population Apoptotic (%),[10],60%
same,Population Fragmented Nuclei (%),[10],35%
same,Population Healthy Nuclei (%),[10],40%
same,Population Hoechst High Intensity Objects (%),[10],8%
same,Population Membrane Permeable-Phenotype (%),[10],8%
same,Population Mitochondria Different-Phenotype (%),[10],25%
same,Population Mitotic Cells (%),[10],40%
same,Population Normal (%),[10],91%
same,Population Pyknosed Nuclei (%),[10],24%
same,Population Tubulin-Different-Phenotype (%),[10],68%
same,Total Cell Count,[10],158
same,Population Apoptotic (%),[11],77%
same,Population Fragmented Nuclei (%),[11],28%
same,Population Healthy Nuclei (%),[11],20%
same,Population Hoechst High Intensity Objects (%),[11],14%
same,Population Membrane Permeable-Phenotype (%),[11],0%
same,Population Mitochondria Different-Phenotype (%),[11],55%
same,Population Mitotic Cells (%),[11],22%
same,Population Normal (%),[11],85%
same,Population Pyknosed Nuclei (%),[11],51%
same,Population Tubulin-Different-Phenotype (%),[11],66%
same,Total Cell Count,[11],103
same,Population Apoptotic (%),[12],68%
same,Population Fragmented Nuclei (%),[12],27%
same,Population Healthy Nuclei (%),[12],41%
same,Population Hoechst High Intensity Objects (%),[12],13%
same,Population Membrane Permeable-Phenotype (%),[12],17%
same,Population Mitochondria Different-Phenotype (%),[12],29%
same,Population Mitotic Cells (%),[12],31%
same,Population Normal (%),[12],86%
same,Population Pyknosed Nuclei (%),[12],30%
same,Population Tubulin-Different-Phenotype (%),[12],80%
same,Total Cell Count,[12],130
COc1cc2nc(N3CCN(C(=O)COc4c(OC)cccc4C(C)C)CC3)nc(N)c2cc1OC.Cl.Cl,Population Apoptotic (%),[1],50%
same,Population Fragmented Nuclei (%),[1],17%
same,Population Healthy Nuclei (%),[1],51%
same,Population Hoechst High Intensity Objects (%),[1],4%
same,Population Membrane Permeable-Phenotype (%),[1],3%
same,Population Mitochondria Different-Phenotype (%),[1],6%
same,Population Mitotic Cells (%),[1],50%
same,Population Normal (%),[1],95%
same,Population Pyknosed Nuclei (%),[1],30%
same,Population Tubulin-Different-Phenotype (%),[1],40%
same,Total Cell Count,[1],123
same,Population Apoptotic (%),[2],36%
same,Population Fragmented Nuclei (%),[2],39%
same,Population Healthy Nuclei (%),[2],42%
same,Population Hoechst High Intensity Objects (%),[2],9%
same,Population Membrane Permeable-Phenotype (%),[2],5%
same,Population Mitochondria Different-Phenotype (%),[2],7%
same,Population Mitotic Cells (%),[2],63%
same,Population Normal (%),[2],90%
same,Population Pyknosed Nuclei (%),[2],18%
same,Population Tubulin-Different-Phenotype (%),[2],43%
same,Total Cell Count,[2],182
same,Population Apoptotic (%),[3],33%
same,Population Fragmented Nuclei (%),[3],13%
same,Population Healthy Nuclei (%),[3],47%
same,Population Hoechst High Intensity Objects (%),[3],20%
same,Population Membrane Permeable-Phenotype (%),[3],0%
same,Population Mitochondria Different-Phenotype (%),[3],15%
same,Population Mitotic Cells (%),[3],66%
same,Population Normal (%),[3],79%
same,Population Pyknosed Nuclei (%),[3],38%
same,Population Tubulin-Different-Phenotype (%),[3],63%
same,Total Cell Count,[3],346
same,Population Apoptotic (%),[4],29%
same,Population Fragmented Nuclei (%),[4],22%
same,Population Healthy Nuclei (%),[4],46%
same,Population Hoechst High Intensity Objects (%),[4],10%
same,Population Membrane Permeable-Phenotype (%),[4],4%
same,Population Mitochondria Different-Phenotype (%),[4],8%
same,Population Mitotic Cells (%),[4],70%
same,Population Normal (%),[4],89%
same,Population Pyknosed Nuclei (%),[4],30%
same,Population Tubulin-Different-Phenotype (%),[4],56%
same,Total Cell Count,[4],283
same,Population Apoptotic (%),[5],68%
same,Population Fragmented Nuclei (%),[5],23%
same,Population Healthy Nuclei (%),[5],58%
same,Population Hoechst High Intensity Objects (%),[5],3%
same,Population Membrane Permeable-Phenotype (%),[5],1%
same,Population Mitochondria Different-Phenotype (%),[5],9%
same,Population Mitotic Cells (%),[5],31%
same,Population Normal (%),[5],96%
same,Population Pyknosed Nuclei (%),[5],17%
same,Population Tubulin-Different-Phenotype (%),[5],39%
same,Total Cell Count,[5],128
same,Population Apoptotic (%),[6],57%
same,Population Fragmented Nuclei (%),[6],40%
same,Population Healthy Nuclei (%),[6],42%
same,Population Hoechst High Intensity Objects (%),[6],11%
same,Population Membrane Permeable-Phenotype (%),[6],5%
same,Population Mitochondria Different-Phenotype (%),[6],11%
same,Population Mitotic Cells (%),[6],42%
same,Population Normal (%),[6],88%
same,Population Tubulin-Different-Phenotype (%),[6],50%
same,Total Cell Count,[6],180
same,Population Apoptotic (%),[7],40%
same,Population Fragmented Nuclei (%),[7],13%
same,Population Healthy Nuclei (%),[7],45%
same,Population Hoechst High Intensity Objects (%),[7],39%
same,Population Membrane Permeable-Phenotype (%),[7],0%
same,Population Mitochondria Different-Phenotype (%),[7],17%
same,Population Mitotic Cells (%),[7],60%
same,Population Normal (%),[7],60%
same,Population Pyknosed Nuclei (%),[7],41%
same,Population Tubulin-Different-Phenotype (%),[7],38%
same,Total Cell Count,[7],344
same,Population Apoptotic (%),[8],33%
same,Population Fragmented Nuclei (%),[8],25%
same,Population Healthy Nuclei (%),[8],40%
same,Population Hoechst High Intensity Objects (%),[8],23%
same,Population Membrane Permeable-Phenotype (%),[8],4%
same,Population Mitochondria Different-Phenotype (%),[8],5%
same,Population Mitotic Cells (%),[8],66%
same,Population Normal (%),[8],76%
same,Population Pyknosed Nuclei (%),[8],34%
same,Population Tubulin-Different-Phenotype (%),[8],47%
same,Total Cell Count,[8],273
same,Population Apoptotic (%),[9],65%
same,Population Fragmented Nuclei (%),[9],31%
same,Population Healthy Nuclei (%),[9],51%
same,Population Hoechst High Intensity Objects (%),[9],4%
same,Population Membrane Permeable-Phenotype (%),[9],0%
same,Population Mitochondria Different-Phenotype (%),[9],11%
same,Population Mitotic Cells (%),[9],35%
same,Population Normal (%),[9],96%
same,Population Pyknosed Nuclei (%),[9],16%
same,Population Tubulin-Different-Phenotype (%),[9],30%
same,Total Cell Count,[9],125
same,Population Apoptotic (%),[10],42%
same,Population Fragmented Nuclei (%),[10],45%
same,Population Healthy Nuclei (%),[10],43%
same,Population Hoechst High Intensity Objects (%),[10],10%
same,Population Membrane Permeable-Phenotype (%),[10],8%
same,Population Mitochondria Different-Phenotype (%),[10],10%
same,Population Mitotic Cells (%),[10],57%
same,Population Normal (%),[10],89%
same,Population Pyknosed Nuclei (%),[10],11%
same,Population Tubulin-Different-Phenotype (%),[10],57%
same,Total Cell Count,[10],193
same,Population Apoptotic (%),[11],45%
same,Population Fragmented Nuclei (%),[11],12%
same,Population Healthy Nuclei (%),[11],45%
same,Population Hoechst High Intensity Objects (%),[11],52%
same,Population Membrane Permeable-Phenotype (%),[11],2%
same,Population Mitochondria Different-Phenotype (%),[11],10%
same,Population Mitotic Cells (%),[11],54%
same,Population Normal (%),[11],47%
same,Population Pyknosed Nuclei (%),[11],42%
same,Population Tubulin-Different-Phenotype (%),[11],42%
same,Total Cell Count,[11],358
same,Population Apoptotic (%),[12],30%
same,Population Fragmented Nuclei (%),[12],33%
same,Population Healthy Nuclei (%),[12],33%
same,Population Hoechst High Intensity Objects (%),[12],31%
same,Population Membrane Permeable-Phenotype (%),[12],9%
same,Population Mitochondria Different-Phenotype (%),[12],0%
same,Population Mitotic Cells (%),[12],69%
same,Population Normal (%),[12],68%
same,Population Pyknosed Nuclei (%),[12],33%
same,Population Tubulin-Different-Phenotype (%),[12],43%
same,Total Cell Count,[12],311
